Assay: Toxicity liver stage against HepG2, at 10uM
Type: cell-based
Design: test concentration 10 uM, cell line HepG2-A16-CD81EGFP
Details: human, HepG2-A16-CD81EGFP cells; read-out: INHIBITION
How it was run: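 Uninfected HepG2-A16-CD81EGFP cells, 3 × 10^3 per well, 1536-well, plated on prespotted compound at 10 μM final, parasite-free screening media added to match infected plates; puromycin 10 μM positive, DMSO 0.5% negative; run in parallel with 48 h PbLuc assay at 37 °C, 5% CO2; viability by CellTiter-Glo luminescence, normalized to controls.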

Compound	cytotoxicity at 10 µM
Cc1ccc2[nH]c3c(c2c1)CN(C(=O)CN(C)CC1OCCO1)CC3	6.5%
Cc1cc(CN2CCN3C[C@H](c4ccccc4)[C@@H](CO)[C@H]3C2)on1	7.66%
COc1ccc(C2CC(=O)Oc3cc(C)[nH]c(=O)c32)cc1O (stereo unspecified)	-4.47%
CN(C)S(=O)(=O)c1ccc(-c2nc(C#N)c(NC3CC3)o2)o1	-18.4%
CNC(=O)[C@H]1CC[C@@H]2[C@@H](CCN2C(=O)N(C)C)O1	6.86%
Cn1cc(-c2nc(C3CCN(S(C)(=O)=O)CC3)cc3c2ncn3C)cn1	1.39%
Cn1nc(CNC(=O)CC#N)c2c1CN(C(N)=O)CC2	3.8%
CC(=O)N1CCc2ncc(CNC(=O)C3CCC3)n2CC1	7.48%
COc1cc(N2C[C@H](C(=O)N3CCCC3)[C@@H]3CCO[C@@H]3C2)ncn1	-0.211%
c1cc(-c2ccc3c(c2)C2(CC3)CCN(c3nncs3)CC2)ccn1	1.13%
O=C(NCc1ccc(Cl)cc1)C1CCCN(c2ccc3nncn3n2)C1 (stereo unspecified)	6.44%
Cc1ccc(C(=O)N2CCCC3(CCCC(=O)N3C)C2)cc1F (stereo unspecified)	4.12%
COc1cc(NC(=O)NCC2CCCO2)cc(OC)c1 (stereo unspecified)	15.6%
CCn1cc(NC(=O)c2cc(C)nc(N3CCOCC3)n2)cn1	6%
Cc1c[nH]nc1C1CCCN1Cc1ccncc1 (stereo unspecified)	13.1%
CNc1cc(C2CCN2c2ncccn2)nc(C)n1 (stereo unspecified)	1.72%
CCCNC(=O)Nc1ncc(-c2cccnc2)s1	3.11%
COCCN1CCC(c2nc3cc(C)ccc3[nH]2)CC1	-0.621%
Cc1cccc(NC(=O)c2cncc(C3CCNCC3)n2)n1	0.691%
NC1(CN2CCCCC2)CCCCC1	1.46%
CNc1cc(C2CCCN(C(=O)c3ccc(=O)[nH]n3)C2)ccn1 (stereo unspecified)	-11.8%
CN(C)c1cncc(C2CCN(CCO)CC2)n1	3.29%
O=C(CN1CCCC(c2noc(C3CC3)n2)C1)N1CCCC1 (stereo unspecified)	1.87%

Compound	cytotoxicity at 10 µM
CC(NCc1cnn(C)c1)c1noc(-c2ccc(Cl)cc2)n1 (stereo unspecified)	3.97%
O=C1CSc2ccc(C(=O)N3CCCC(n4ccnc4)C3)cc2N1 (stereo unspecified)	-8.44%
N#CCCN(CC1CCOC1)Cn1ccc(-c2ccccc2)n1 (stereo unspecified)	-3.8%
N#CCCN(CC1CCOC1)Cn1ccc(-c2cccs2)n1 (stereo unspecified)	10.9%
CC(C)(NCc1cccc(C#N)c1)c1ccc2c(c1)OCO2	3.34%
CN(C)Cc1nc(C(C)(C)NC(=O)c2ccc3ccccc3c2)no1	-2.22%
CN(Cc1ccccc1F)C(=O)c1cc(Cl)c[nH]1	-5.45%
C=C(C)CN(c1cn[nH]c1)S(=O)(=O)c1cccc(C#N)c1	3.84%
CCN(CC)C(=O)N1CCN(CCc2ccncc2)CC1	-38.9%
CSCc1ccc(CNCCN2CCOCC2)o1	-0.583%
Cc1cc(NCCC(=O)NC2CCS(=O)(=O)C2)nc(-c2ccncc2)n1 (stereo unspecified)	-6.74%
COCCN1CCC(NC(=O)NCC2(c3ccccc3)CC2)C1 (stereo unspecified)	0.814%
O=C(Nc1ccc(Cl)cn1)C1CCCN(Cc2ccccn2)C1 (stereo unspecified)	-10.5%
CS(=O)(=O)CCCC(=O)Nc1cc(Cl)c(Cl)cn1	2.69%
Cc1nn(C)c(N2CCCN(C)CC2)c1CNC(=O)CC(C)(C)C	8%
O=C(NCCc1ccccn1)NC1CCN(c2ccccc2)C1=O (stereo unspecified)	-2.84%
Cc1csc(CNC(=O)NCC(O)c2ccc(F)cc2)n1 (stereo unspecified)	12.1%
O=C(C(CNCc1cccc(O)c1)c1ccccc1)N1CCOCC1 (stereo unspecified)	-2.06%
N#Cc1cccc(S(=O)(=O)N2CCCCC2C(N)=O)c1 (stereo unspecified)	0.645%
CNC(=O)C1CCC(NC(=O)c2cc(C3CC3)n(C(C)(C)C)n2)CC1 (stereo unspecified)	4.74%
Cn1cnn(Cc2c(F)cccc2Br)c1=O	4.48%
O=C(CCN1CCOC1=O)N(Cc1ccncc1)CC1CCCO1 (stereo unspecified)	0.606%
CN(Cc1ccccc1)C(=O)CN1CCCC1c1cnn(C)c1 (stereo unspecified)	6.91%

Compound	cytotoxicity at 10 µM
Cc1ccc(C(=O)N2CCOc3nc(C)ccc32)c(F)c1	-2.71%
CCN1CCCN(S(=O)(=O)c2cnc3onc(C)c3c2)CC1	4.62%
CC(Cn1cccn1)NC(=O)c1ccsc1 (stereo unspecified)	-5.2%
Cc1cnc(CNC(=O)N(Cc2ccccc2)CC(C)(C)O)s1	-3.22%
CC(NC(=O)NCCN1CCCCCC1=O)c1ccc(Cl)s1 (stereo unspecified)	-0.331%
Cc1cccc(S(=O)(=O)N2C[C@@H]3C[C@@H](c4nnc(C)[nH]4)O[C@@H]3C2)c1	9.59%
COCCN1C(=O)C[C@@H]2[C@H]1CCN2C(=O)COc1ccccc1	-0.902%
COCc1cc(NCc2ccccc2-n2cncn2)ncn1	-0.132%
O=C(c1cnn2ccccc12)N1CCCC(OCc2ccccn2)C1 (stereo unspecified)	-3.74%
CCOC(=O)CCNC(=O)N1CCCC(CNC(=O)c2ccco2)C1 (stereo unspecified)	14.9%
CN1CCC(n2nc(Cc3cccc(Cl)c3)nc2Cn2cnnn2)CC1	-12.4%
Cc1cc(CN2CCN(C(C)C)C(CCO)C2)[nH]n1 (stereo unspecified)	4.86%
COCCn1cnnc1CNc1cc(C)nc2c(C)c(C)nn12	-0.715%
Cc1cc(N[C@H]2CCCC[C@@H]2O)n2nccc2n1	-1.42%
Cc1ccc(C(=O)O)cc1-c1cccc2c1CCNC2	7.56%
O=C(c1cc2ccccc2[nH]c1=O)N1CCC2(CCCNC2)C1 (stereo unspecified)	-4.66%
COc1cccc(-c2ncc(CN3CC[C@H](CO)[C@@H](O)C3)s2)c1	4.23%
COCc1noc(CN2CCC3(CC2)[C@H](O)C[C@@H]3OC)n1	0.0851%
CN(CC(=O)Nc1ccon1)S(=O)(=O)c1cc(Cl)ccc1Cl	0.424%
COc1ccc2c(C(=O)N(C)C)cc(-c3cnc(N)nc3)nc2c1	-3.3%
COCc1c(C(=O)N2CCCC(C(=O)c3ccccc3)C2)noc1C (stereo unspecified)	-2.54%
COc1cccc(CN2CCN(CC(C)C)C(=O)C2C)c1O (stereo unspecified)	2.02%
COC(=O)c1cccc(S(=O)(=O)NC(=O)COC2CCCC2)c1	-1.03%

Compound	cytotoxicity at 10 µM
Cc1cnn(C2CN(Cc3nc(-c4ccsc4)no3)C2)c1	-3.88%
CCc1nc(CNc2ccc(C(=O)N3CCSCC3)cc2C)no1	-6.99%
Cc1cc(CN(C)C2CCCN(c3cccnn3)C2)no1 (stereo unspecified)	-2.45%
O=C(NCC1COC2(CCOCC2)O1)c1csc(-c2cccc(Cl)c2)n1 (stereo unspecified)	-10.7%
Cc1nc2cc(O)nn2c(C)c1CCC(=O)NCc1cc(Br)cs1	-3.04%
CC(=O)N(C)C(c1cccc(F)c1)c1ccccn1 (stereo unspecified)	-1.63%
Cn1ccc(C(=O)Nc2cc(F)ccc2OCC2CCCO2)cc1=O (stereo unspecified)	-1.59%
Cc1cc(C)c(CNC(=O)NCC(O)c2ccccc2)c(=O)[nH]1 (stereo unspecified)	-10%
NC(=O)CC1CCN(C(=O)NCc2ccc(-c3ccn[nH]3)cc2)CC1	-2.38%
CCCc1n[nH]c(C2CN(C(=O)c3ccc4c(c3)COC4)CCO2)n1 (stereo unspecified)	-12.4%
CCNc1cc2c(nn1)CCN(C(=O)Cc1c(C)nn(C)c1C)C2	-8.25%
COc1cc(C(=O)NS(=O)(=O)c2ccc(C#N)cc2)ccc1C	-6.56%
COc1ccc(C(=O)NS(=O)(=O)c2cccc(C#N)c2)cc1	-2.97%
CCc1ncncc1C(=O)N1CCN(Cc2cscn2)CC1	0.512%
c1cncc(-c2noc(CN3CCn4c(nnc4C4CC4)C3)n2)c1	-8.69%
O=C(NCc1cc[nH]n1)NCC(c1ccccc1)N1CCOCC1 (stereo unspecified)	-3.39%
Cc1nc2cc(=O)[nH]n2c(C)c1CC(=O)NCc1ccoc1	-10.4%
CC(Cn1ccnc1)NC(=O)NCc1ccccn1 (stereo unspecified)	-6.66%
Cc1cnn(CC2CN(c3nnc(C)c(C)c3C#N)CCO2)c1 (stereo unspecified)	-5.25%
Cc1cnn(CC2CCCN2C(=O)c2cnc(-c3ccco3)s2)c1 (stereo unspecified)	-7.43%
COC(=O)c1cccn1C1CCN(Cc2nc3ccccc3o2)CC1	1.81%
CC(=O)Nc1nc(CN2CCOC(Cn3nc(C)cc3C)C2)cs1 (stereo unspecified)	4.23%
CC1CN(C(=O)CN(Cc2ccccc2)C2CC2)CCO1 (stereo unspecified)	-16.1%

Compound	cytotoxicity at 10 µM
CN(Cc1cccc(F)c1)C(=O)CS(=O)(=O)Cc1ccc(Cl)c(Cl)c1	-4.67%
CC(C(=O)N1CCCN(c2ncccc2C#N)CC1)n1ccnc1 (stereo unspecified)	-2.6%
COCC(=O)NC(C)Cc1cccc(OC)c1 (stereo unspecified)	-10.6%
CCCc1noc(CCC(=O)N2CCCC2c2noc(C3CC3)n2)n1 (stereo unspecified)	-9.98%
CCOc1ccnc(N2CCN(C(=O)c3cn[nH]c3CC)CC2)n1	-6.69%
N[C@@H](Cc1ccccc1)c1nnc(S(=O)(=O)Cc2ccc(Cl)cc2)o1	14.2%
CCOC[C@H]1CC[C@H]2[C@H](CCN2Cc2c(C)noc2C)O1	3.23%
CNC(=O)CN1CC[C@H]2CN(C(=O)c3ccoc3)C[C@H]2C1	-2.8%
COCC(=O)N1Cc2ccnn2CC(COCCN(C)C)C1 (stereo unspecified)	6.82%
CS(=O)(=O)NCc1cnc2n1CCN(Cc1cccnc1)CC2	5.66%
N#Cc1ccccc1N1CC2(CCCCN2CC2CC2)CC1=O (stereo unspecified)	10.7%
O=C(N1CCCC1)N1CCC2(CCN(Cc3ccccn3)C2=O)C1 (stereo unspecified)	3.2%
Cn1cc(CN2CCC[C@]3(C[C@@H](Oc4ccccn4)CO3)C2)cn1	7.5%
Cc1noc(C)c1CN1CCCC2(C1)CN(c1nccs1)CCO2 (stereo unspecified)	8.47%
Cc1ccc(CN2CCOC3(COCCN(S(C)(=O)=O)C3)C2)o1 (stereo unspecified)	11.7%
O=C1COC2(CCN(S(=O)(=O)C3CC3)CC2)CN1c1cccnc1	-1.69%
c1cnc(N2CCC3(CCN(CC4CCOC4)CC3)CC2)nc1 (stereo unspecified)	-1.22%
Fc1ccc(CN2CCC3(CC2)CC(c2cccnc2)CO3)cc1 (stereo unspecified)	-4.85%
COc1cccc(CC(=O)N2CC[C@@H](OC)[C@@H]2Cc2cccnc2)c1	3.71%
